ChEMBL document CHEMBL4334465, “SAR Studies on Aromatic Acylhydrazone-Based Inhibitors of Fungal Sphingolipid Synthesis as Next-Generation Antifungal Agents” (J Med Chem, 2019)
Converted amounts (≈) assume the structure as drawn. The source made the active and inactive calls. The rule behind the calls is not given here.

How the values were obtained:
HepG2 = test: Cytotoxicity against human HepG2 cells after 24 to 48 hrs by MTT assay; type: functional; settings: read-out: LD50 (the source's name)
Procedure, shortened: (§1)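 A549 and HepG2 kept in DMEM with 10% FBS and 1% pen-strep. At passage 7, seeded at 10⁵ cells/well and allowed to adhere 14 h. Compound added at 0.03–128 μg/mL, untreated wells as controls. Incubation 37°C, 5% CO₂ for 24 or 48 h. MTT (5 mg/mL in PBS) added for 4 h, formazan dissolved in DMSO, OD570.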

Cryptococcus neoformans [1] = test: Fungistatic activity against Cryptococcus neoformans H99 by time-kill assay; type: functional, organism-based; settings: var grubii H99
Procedure, shortened: (§2)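 Overnight C. neoformans washed in PBS and resuspended in HEPES-buffered YNB, pH 7.4. 2 × 10⁴ cells exposed to a range of drug concentrations in 10 mL with 0.5% DMSO final, at 37°C, 5% CO₂, shaking at 200 rpm. Aliquots sampled over 96 h, diluted and plated on YPD; CFU counted after 48 h at 30°C.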

[2] = Selectivity index, ratio of LD50 for human A549 cells to MIC80 for Cryptococcus neoformans H99; type: toxicity; settings: read-out: Selectivity Index
Procedure, shortened: (§3)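 SI = LD₅₀/MIC₈₀. Cytotoxicity: A549 or HepG2 cells (DMEM, 10% FBS, passage 7, 10⁵ cells/well) adhered 14 h, then exposed to 0.03–128 μg/mL for 24 or 48 h at 37°C, 5% CO₂; MTT 4 h, formazan dissolved in DMSO, read at 570 nm. MIC₈₀ against C. neoformans from broth microdilution in HEPES-buffered YNB, pH 7.0.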

Cryptococcus neoformans [3] = test: Antifungal activity against Cryptococcus neoformans H99 measured after 24 to 72 hrs; type: functional; settings: var grubii H99
Procedure, shortened: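 Modified CLSI broth microdilution with inoculum per M27A3. Compounds were serially diluted 32 to 0.03 μg/mL. Media: C. neoformans in HEPES-buffered YNB without amino acids (pH 7.0, 2% glucose); Candida strains in YNB without ammonium sulfate or amino acids plus 1% asparagine (pH 7.0, 2% glucose); A. fumigatus in RPMI (pH 7.0, 2% glucose).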

[4] = Selectivity index, ratio of LD50 for human HepG2 cells to MIC80 for Cryptococcus neoformans H99; type: toxicity; settings: read-out: Selectivity Index; procedure, shortened: as §3
A549 = test: Cytotoxicity against human A549 cells after 24 to 48 hrs by MTT assay; type: functional; settings: read-out: LD50 (the source's name); procedure, shortened: as §1
Cryptococcus neoformans [5] = test: Fungicidal activity against Cryptococcus neoformans H99 measured after 96 hrs by time-kill assay; type: functional, var grubii H99; procedure, shortened: as §2
Cryptococcus neoformans [6] = test: Fungicidal activity against Cryptococcus neoformans H99 measured after 72 hrs by time-kill assay; type: functional, var grubii H99; procedure, shortened: as §2
Cryptococcus neoformans [7] = test: Fungicidal activity against Cryptococcus neoformans H99 measured after 12 hrs by time-kill assay; type: functional, var grubii H99; procedure, shortened: as §2
Cryptococcus neoformans [8] = test: Fungicidal activity against Cryptococcus neoformans H99 measured after 6 hrs by time-kill assay; type: functional, var grubii H99; procedure, shortened: as §2

| Structure (SMILES) | CC50 (HepG2) [µg/mL] | Activity (Cryptococcus neoformans [1]) | selectivity ratio [2] | MIC80 (Cryptococcus neoformans [3]) [µg/mL] | selectivity ratio [4] | CC50 (A549) [µg/mL] | MFC100 (Cryptococcus neoformans [5]) [µg/mL] | MFC100 (Cryptococcus neoformans [6]) [µg/mL] | MFC100 (Cryptococcus neoformans [7]) [µg/mL] | MFC100 (Cryptococcus neoformans [8]) [µg/mL] |
| --- | --- | --- | --- | --- | --- | --- | --- | --- | --- | --- |
| O=C(N/N=C/c1c(O)ccc2ccccc12)c1ccc(Br)c(Br)c1 | 16 (≈ 35.7 µM) | Active | 33.3 | 0.12 (≈ 0.268 µM) | 133 | 4 (≈ 8.93 µM) |  |  |  |  |
| O=C(N/N=C/c1cc(F)ccc1O)c1ccc(Br)cc1 | 16 (≈ 47.5 µM) |  | 8 | 1 (≈ 2.97 µM) | 16 | 8 (≈ 23.7 µM) | 4 (≈ 11.9 µM) |  |  |  |
| O=C(N/N=C/c1cc(C(F)(F)F)ccc1O)c1cccc(Br)c1 | 16 (≈ 41.3 µM) | Active | 32 | 0.5 (≈ 1.29 µM) | 32 | 16 (≈ 41.3 µM) |  |  |  |  |
| O=C(N/N=C/c1cc(Br)ccc1O)c1ccc(OC(F)(F)F)cc1F | 8 (≈ 19 µM) |  | 128 | 0.5 (≈ 1.19 µM) | 16 | 64 (≈ 152 µM) |  | 0.5 (≈ 1.19 µM) |  |  |
| O=C(N/N=C/c1cc(Br)cc(Br)c1O)c1cnc2ccccc2c1 | 32 (≈ 71.3 µM) | Active | 128 | 0.25 (≈ 0.557 µM) | 128 | 32 (≈ 71.3 µM) |  |  |  |  |
| O=C(N/N=C/c1cc(F)ccc1O)c1ccc(Br)cc1Br | 16 (≈ 38.5 µM) |  | 16 | 1 (≈ 2.4 µM) | 16 | 16 (≈ 38.5 µM) | 2 (≈ 4.81 µM) |  |  |  |
| CN(C)c1ccc(C(=O)N/N=C/c2cc(Br)cc(Br)c2O)cc1 | 16 (≈ 36.3 µM) | Active | 32 | 0.5 (≈ 1.13 µM) | 32 | 16 (≈ 36.3 µM) |  |  |  |  |
| O=C(N/N=C/c1cc(Cl)ccc1O)c1ccc(Br)cc1Br | 64 (≈ 148 µM) |  | 256 | 0.25 (≈ 0.578 µM) | 256 | 64 (≈ 148 µM) |  |  | 1 (≈ 2.31 µM) |  |
| O=C(N/N=C/c1cc(Br)ccc1O)c1ccc(OC(F)(F)F)cc1 | 16 (≈ 39.7 µM) |  | 66.6 | 0.06 (≈ 0.149 µM) | 267 | 4 (≈ 9.92 µM) |  |  | 1 (≈ 2.48 µM) |  |
| O=C(N/N=C/c1cc(Br)ccc1O)c1cc(Br)cc(Br)c1 | 16 (≈ 33.5 µM) | Active | 267 | 0.06 (≈ 0.126 µM) | 267 | 16 (≈ 33.5 µM) |  |  |  |  |
| O=C(N/N=C/c1cc(Cl)cc(Cl)c1O)c1ccc(Br)cc1Br | 64 (≈ 137 µM) |  | 128 | 1 (≈ 2.14 µM) | 64 | 128 (≈ 274 µM) |  |  |  | 0.5 (≈ 1.07 µM) |
| O=C(N/N=C/c1cc(Br)cc(Br)c1O)c1ccc(C(F)(F)F)cc1 | 8 (≈ 17.2 µM) |  | 33.3 | 0.12 (≈ 0.257 µM) |  | 4 (≈ 8.58 µM) |  |  | 1 (≈ 2.15 µM) |  |
| O=C(N/N=C/c1ccc(Br)cc1O)c1cc(Br)ccc1Br | 16 (≈ 33.5 µM) |  | 267 | 0.12 (≈ 0.252 µM) | 133 | 32 (≈ 67.1 µM) |  |  |  | 0.25 (≈ 0.524 µM) |
| CN(C)c1ccc(C(=O)N/N=C/c2ccc(Br)cc2O)cc1 | 16 (≈ 44.2 µM) | Active | 64 | 0.25 (≈ 0.69 µM) | 64 | 16 (≈ 44.2 µM) |  |  |  |  |
| O=C(N/N=C/c1cc(Br)ccc1O)c1ccc(OC(F)F)cc1 | 16 (≈ 41.5 µM) |  | 128 | 0.25 (≈ 0.649 µM) | 64 | 32 (≈ 83.1 µM) |  | 2 (≈ 5.19 µM) |  |  |
| O=C(N/N=C/c1cc(Cl)ccc1O)c1cc(Br)cc(Br)c1 | 16 (≈ 37 µM) |  | 133 | 0.12 (≈ 0.277 µM) | 133 | 16 (≈ 37 µM) |  |  | 1 (≈ 2.31 µM) |  |
| O=C(N/N=C/c1cccc(Cl)c1O)c1cccc(C(F)(F)F)c1 | 32 (≈ 93.4 µM) |  | 32 | 1 (≈ 2.92 µM) | 32 | 32 (≈ 93.4 µM) | 2 (≈ 5.84 µM) |  |  |  |
| O=C(N/N=C/c1ccc(Br)cc1O)c1ccc(Br)cc1 | 32 (≈ 80.4 µM) |  | 267 | 0.06 (≈ 0.151 µM) | 533 | 16 (≈ 40.2 µM) | 0.25 (≈ 0.628 µM) |  |  |  |
| O=C(N/N=C/c1cccc(Br)c1O)c1cccc(F)c1 | 16 (≈ 47.5 µM) |  | 16 | 1 (≈ 2.97 µM) | 16 | 16 (≈ 47.5 µM) |  |  | 2 (≈ 5.93 µM) |  |
| O=C(N/N=C/c1ccc(Br)cc1O)c1ccc(Br)c(Br)c1 | 8 (≈ 16.8 µM) |  | 33.3 | 0.12 (≈ 0.252 µM) | 66.6 | 4 (≈ 8.39 µM) |  | 0.5 (≈ 1.05 µM) |  |  |
| O=C(N/N=C/c1cc(OC(F)(F)F)ccc1O)c1ccc(Br)cc1 | 64 (≈ 159 µM) |  | 64 | 0.25 (≈ 0.62 µM) | 256 | 16 (≈ 39.7 µM) |  | 1 (≈ 2.48 µM) |  |  |
| O=C(N/N=C/c1cc(Br)cc(Br)c1O)c1ccc(OC(F)F)cc1 | 16 (≈ 34.5 µM) |  | 133 | 0.12 (≈ 0.259 µM) | 133 | 16 (≈ 34.5 µM) |  |  |  | 1 (≈ 2.15 µM) |
| O=C(N/N=C/c1cc(Br)cc(Br)c1O)c1ccc(OC(F)(F)F)cc1 | 16 (≈ 33.2 µM) |  | 128 | 0.5 (≈ 1.04 µM) | 32 | 64 (≈ 133 µM) |  | 4 (≈ 8.3 µM) |  |  |
| O=C(N/N=C/c1cc(Br)cc(Br)c1O)c1cccc(OC(F)F)c1 | 16 (≈ 34.5 µM) |  | 133 | 0.12 (≈ 0.259 µM) | 133 | 16 (≈ 34.5 µM) | 0.25 (≈ 0.539 µM) |  |  |  |
